# Hits are enriched below; roughly 2.4% of the tested compounds scored in any of these assays.
# HGIII-sPLA2 inh: Inhibits HGIII-sPLA2 liposome hydrolysis, primary screen; Q9NZ20; AID 743126; inhibition, % at 12.2 µM; QFRET BODIPY PC-A2 liposome hydrolysis, fluorescence; 370,000 compounds, 0.56% hits;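 active = inhibition above mean plus 3 SD of compounds lying within the high and low control bounds, cut at about 19% in these data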;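 also: 0% = median of test compound wells and 100% = no enzyme DMSO wells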
# Target sequence (Q9NZ20 whole entry, looked up): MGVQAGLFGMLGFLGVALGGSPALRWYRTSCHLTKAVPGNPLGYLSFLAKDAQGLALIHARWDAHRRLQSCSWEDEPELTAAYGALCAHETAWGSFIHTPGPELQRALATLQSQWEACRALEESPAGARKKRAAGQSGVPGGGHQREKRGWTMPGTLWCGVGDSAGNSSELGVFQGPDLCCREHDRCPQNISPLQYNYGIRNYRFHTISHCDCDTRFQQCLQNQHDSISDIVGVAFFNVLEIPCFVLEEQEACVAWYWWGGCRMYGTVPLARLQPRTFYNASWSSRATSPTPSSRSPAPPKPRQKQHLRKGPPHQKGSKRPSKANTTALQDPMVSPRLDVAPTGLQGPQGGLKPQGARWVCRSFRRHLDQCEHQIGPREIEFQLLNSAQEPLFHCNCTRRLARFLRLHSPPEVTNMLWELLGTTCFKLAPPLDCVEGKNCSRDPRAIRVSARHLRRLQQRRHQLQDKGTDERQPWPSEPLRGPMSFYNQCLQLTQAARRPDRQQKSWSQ
# PfM18AAP inh: PfM18AAP enzyme inhibition; inhibition, % at 7.35 µM; 290,000 compounds, 1.2% hits; recombinant PfM18AAP, H-Glu-NHMec fluorogenic cleavage;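 active = inhibition above the campaign mean inhibition over all tested compounds plus 3 SD, cut at about 28% in these data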;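 also: 0% = plate median of test compound wells and 100% = 2 mM ZnCl2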
# VIM-2 inh: blocks Pseudomonas aeruginosa VIM-2 metallo-beta-lactamase; purified VIM-2, nitrocefin hydrolysis, epi-absorbance fluorescence; inhibition, % at 5.6 µM; 290,000 compounds, 0.89% hits; AID 1527;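 active = inhibition above the mean of all tested compounds plus 3 SD, cutoff set per screening run, cut at about 7.5% in these data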;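 also: red hydrolysis product quenches plate fluorescence so inhibitors raise well fluorescence; 0% = enzyme with DMSO and 100% = DMSO without enzyme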
# IMP-1 inh-1: inhibitors of Pseudomonas aeruginosa IMP-1 metallo-beta-lactamase. purified IMP-1, nitrocefin hydrolysis, epi-absorbance fluorescence. inhibition, % at 5.6 µM. 290,000 compounds, 0.45% hits;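 active = inhibition above the mean plus 3 SD of all compounds in the same screening run, cut at about 4.5% in these data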;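 also: 0% = IMP-1 with DMSO and 100% = DMSO wells lacking enzyme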
#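 assay system = purified recombinant IMP-1 metallo-beta-lactamase enzyme | schedule = 15 min preincubation plus 25 min reaction at 25 °C | signal = Epi-absorbance fluorescence, 480 nm excitation, 530 nm emission | read-out basis = percent inhibition from optical density relative to buffer-blank wells | controls = IMP-1 with DMSO as 0%, enzyme-free DMSO as 100%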
# IMP-1 inh-2: IMP-1 inhibition, counter-screen for VIM-2 inhibitors | inhibition, % at 5.6 µM | AID 1856 | 1,300 tested, under 10 active | shares compounds with VIM-2 inh | purified IMP-1, nitrocefin hydrolysis, epi-absorbance fluorescence; call rule not given here;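 also: 0% = enzyme with vehicle and 100% = vehicle without enzyme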
# VIM-2 FRET ctr: VIM-2 FRET inhibition, artifact counter-screen; 1,300 compounds, 23% hits; purified VIM-2, CCF2 FRET substrate hydrolysis; inhibition, % at 5.6 µM; shares compounds with VIM-2 inh;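 active = inhibition above the mean of all tested compounds plus 3 SD, cut at about 19% in these data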;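 also: 0% = VIM-2 plus DMSO and 100% = no enzyme wells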
# TEM-1 inh: selectivity counter-screen for VIM-2 inhibitors: E. coli TEM-1 inhibitors; shares compounds with VIM-2 inh; Purified TEM-1, nitrocefin hydrolysis, epi-absorbance fluorescence; inhibition, % at 5.6 µM; 1,300 compounds, 3% hits;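 active = inhibition above that campaign's mean inhibition plus 3 SD, cut at about 0.46% in these data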;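 also: 0% = TEM-1 with DMSO and 100% = TEM-1 with 100 µM potassium clavulanate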
# VIM-2 inh conf: confirmation of P. aeruginosa VIM-2 metallo-beta-lactamase inhibitors. 1,300 compounds, 96% hits. shares compounds with VIM-2 inh. AID 2187. purified VIM-2, nitrocefin hydrolysis, epi-absorbance. inhibition, % at 5.6 µM;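 active = inhibition of the VIM-2 beta-lactamase enzyme above about 11% from the earlier first-round screen, limit read from the data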;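 also: 0% = VIM-2 with DMSO and 100% = buffer wells without enzyme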
# Starred values were filed as active, the others as inactive; x = no result given.
SMILES,HGIII-sPLA2 inh,PfM18AAP inh,VIM-2 inh,IMP-1 inh-1,IMP-1 inh-2,VIM-2 FRET ctr,TEM-1 inh,VIM-2 inh conf
CC1=CCC(C(=O)O)(C(=O)N/N=C/c2cccs2)C(c2ccc(Cl)cc2)C1 (stereo not given),10,-2,15*,-1,-4,0,-5,4
COc1ccccc1-c1n[nH]c(=S)n1Cc1ccco1,x,14,16*,-4,-3,47*,-7,29*
Cc1nnc2c(NC3CCCC3)nc3ccccc3n12,1,-1,12*,-2,-3,-4,-5,23*
Cc1ccc(Cn2ncc3c(NN)ncnc32)cc1,-11,23,41*,-2,-4,-10,-5,58*
O=C(Nc1ccc(N2CCN(Cc3ccccc3)CC2)cc1)c1ncn[nH]1,-25,0,13*,-1,-4,-1,-6,25*
C=CCn1c(SCC(=O)N2CCN(CCO)CC2)nc2sc3c(c2c1=O)CCC3,-3,-3,50*,0,-3,1,-9,64*
O=P(O)(O)c1ccccc1OCc1ccccc1,6,-1,55*,-3,-3,81*,-5,68*
O=C(NCCc1ccccc1)OCc1cn(Cc2cccc(C(F)(F)F)c2)nn1,-12,x,x,x,x,x,x,x
O=C(Cn1cncn1)NCc1ccc(Cl)cc1,0,0,-1,-1,x,x,x,x
CCN(CC)CCNC(=O)c1cc2c(=O)n(CC)c3ccccc3c2s1,-7,-2,14*,-4,-2,-1,-4,21*
Cc1c(OCC(=O)N[C@@H](CSCc2ccccc2)C(=O)O)ccc2c3c(c(=O)oc12)CCC3,1,-4,13*,-2,-3,2,-9,19*
S=c1[nH]nc(COc2ccc(Cl)cc2)n1-c1ccc(Cl)cc1,2,-6,-3,-4,x,x,x,x
CCOC(=O)Cc1nnc(NC(=O)CSc2nnc3c4ccccc4n(C)c3n2)s1,-30,15,17*,-3,-2,-1,-11,38*
O=C(Nc1ccc(Cl)c(Cl)c1)N1CCCCCC1,8,-17,4,0,x,x,x,x
COc1ccc(/C=C2/SC(c3ccc(C)cc3)=NC2=O)cc1OC,-4,7,15*,0,9.4*,-2,20*,14*
Cc1c(Cl)cccc1NC(=O)COC(=O)Cn1cnc2c1c(=O)n(C)c(=O)n2C,-1,x,x,x,x,x,x,x
Cc1ccccc1C(=O)Nc1nnc(SCC(=O)NCc2ccco2)s1,-3,-4,52*,-2,-4,75*,-6,61*
COC(=O)[C@]12C[C@H](CC(=O)NCC3CCCCC3)C(=O)N(Cc3cccc4ccccc34)C1=C[C@H](C(C)C)O[C@@H]2C1CC1,-7,x,x,x,x,x,x,x
O=C(CSc1nnc(NC(=O)c2ccccc2)s1)NCc1ccco1,-11,6,25*,-2,-4,44*,-4,28*
CC(C)c1ccccc1NC(=O)[C@@H]1CCCN1S(=O)(=O)c1cccc2cccnc12,3,x,x,x,x,x,x,x
CCOC(=O)c1cnc2c(CC)cccc2c1NCCCN1CCOCC1,-5,-4,24*,0,-3,1,-4,33*
CCOC(=O)[C@@]12CCCC=C1N(CCc1ccc(Cl)cc1)C(=O)[C@H]2CC(=O)N1CCCCC1,-3,x,x,x,x,x,x,x
CC(C)(C)NC(=O)COc1ccc(CNc2ncn[nH]2)cc1,7,2,-4,-4,x,x,x,x
CCOc1ccc2nc(NCCNC(=S)NCCCN(C)C)c(C#N)cc2c1,15,2,13*,0,-4,-5,-8,18*
CSc1ccc(S(=O)(=O)Nc2ccc(S(=O)(=O)Nc3ccc(C)cc3)cc2)cc1,-119,-8,-3,-1,x,x,x,x
